{
  "source": "ChEMBL document CHEMBL4152391",
  "about": "“Bile Acid Oligomers and Their Combination with Antibiotics To Combat Bacterial Infections” (J Med Chem, 2018)",
  "key": {"Staphylococcus aureus [1]": {"tested_on": "Staphylococcus aureus", "assay": "Antibacterial activity against Staphylococcus aureus ATCC 29213 at 30 ug after 18 hrs by agar disk-diffusion method", "assay_type": "functional", "in_short": "(§1)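 Agar disk diffusion per CLSI: compound loaded on sterile 6 mm paper disks, dried, placed on Mueller Hinton agar lawned with bacteria at McFarland 0.5; cefotaxime positive and DMSO solvent controls; 37 °C for 18 h; zone of inhibition diameter measured to nearest whole mm.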"}, "Escherichia coli": {"tested_on": "Escherichia coli", "assay": "Antibacterial activity against Escherichia coli ATCC 25922 at 5 to 100 ug after 18 hrs by agar disk-diffusion method", "assay_type": "functional, organism-based", "in_short": "as §1"}, "HEK293": {"tested_on": "HEK293", "assay": "Cytotoxicity against HEK293 cells assessed as decrease in cell viability at 1 to 200 uM after 24 hrs by Alamar Blue assay", "assay_type": "cell-based", "settings": "human, hek293, 24 h", "in_short": "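HEK293 cells in DMEM HG, 10% FBS, 1% pen-strep, 37 °C 5% CO2, passage under 30, used at 80% confluency; seeded 1×10^4/well, after 24 h washed and treated 24 h with 1–200 µM in complete medium; alamar blue (0.15 mg/mL) added for 4 h, absorbance 570 and 600 nm; viability relative to untreated cells as 100%.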"}, "Pseudomonas aeruginosa": {"tested_on": "Pseudomonas aeruginosa", "assay": "Antibacterial activity against Pseudomonas aeruginosa at 5 to 100 ug after 18 hrs by agar disk-diffusion method", "assay_type": "functional, organism-based", "in_short": "as §1"}, "Staphylococcus aureus [2]": {"tested_on": "Staphylococcus aureus", "assay": "Antibacterial activity against Staphylococcus aureus ATCC 29213 at 5 to 100 ug after 18 hrs by agar disk-diffusion method", "assay_type": "functional, organism-based", "in_short": "as §1"}},
  "note": "Calls of active or inactive are those of the source. The calls are words filed in the database; no cut-off is given here.",
  "data": [
    {"smiles": "C[C@H](CCC(=O)NCCCNC(=O)CC[C@@H](C)[C@H]1CC[C@H]2[C@@H]3[C@H](O)C[C@@H]4C[C@H](O)CC[C@]4(C)[C@H]3C[C@H](O)[C@]12C)[C@H]1CC[C@H]2[C@@H]3[C@H](O)C[C@@H]4C[C@H](O)CC[C@]4(C)[C@H]3C[C@H](O)[C@]12C", "values": [
      {"measurement": "Activity", "setting": "Staphylococcus aureus [1]", "value": "inactive"},
      {"measurement": "Activity", "setting": "Escherichia coli", "value": "inactive"},
      {"measurement": "Activity", "setting": "HEK293", "value": "Non-Toxic"},
      {"measurement": "Activity", "setting": "Pseudomonas aeruginosa", "value": "inactive"}
    ]},
    {"smiles": "CCCCCCCCCCCCCCCC(=O)NCCN(CCNC(=O)OC(C)(C)C)C(=O)OC(C)(C)C", "values": [
      {"measurement": "Activity", "setting": "Escherichia coli", "value": "inactive"},
      {"measurement": "Activity", "setting": "Pseudomonas aeruginosa", "value": "inactive"}
    ]},
    {"smiles": "C[C@H](CCC(=O)NCCNC(=O)CC[C@@H](C)[C@H]1CC[C@H]2[C@@H]3[C@H](O)C[C@@H]4C[C@H](O)CC[C@]4(C)[C@H]3C[C@H](O)[C@]12C)[C@H]1CC[C@H]2[C@@H]3[C@H](O)C[C@@H]4C[C@H](O)CC[C@]4(C)[C@H]3C[C@H](O)[C@]12C", "values": [
      {"measurement": "Activity", "setting": "Staphylococcus aureus [1]", "value": "inactive"},
      {"measurement": "Activity", "setting": "Escherichia coli", "value": "inactive"},
      {"measurement": "Activity", "setting": "HEK293", "value": "Non-Toxic"},
      {"measurement": "Activity", "setting": "Pseudomonas aeruginosa", "value": "inactive"}
    ]},
    {"smiles": "CC(=O)N(CCNC(=O)CC[C@@H](C)[C@H]1CC[C@H]2[C@@H]3[C@H](O)C[C@@H]4C[C@H](O)CC[C@]4(C)[C@H]3C[C@H](O)[C@]12C)CCNC(=O)CC[C@@H](C)[C@H]1CC[C@H]2[C@@H]3[C@H](O)C[C@@H]4C[C@H](O)CC[C@]4(C)[C@H]3C[C@H](O)[C@]12C", "values": [
      {"measurement": "Activity", "setting": "Staphylococcus aureus [2]", "value": "inactive"},
      {"measurement": "Activity", "setting": "Escherichia coli", "value": "inactive"},
      {"measurement": "Activity", "setting": "Pseudomonas aeruginosa", "value": "inactive"}
    ]},
    {"smiles": "C[C@H](CCC(=O)NCCN(CCN(CCNC(=O)CC[C@@H](C)[C@H]1CC[C@H]2[C@@H]3[C@H](O)C[C@@H]4C[C@H](O)CC[C@]4(C)[C@H]3C[C@H](O)[C@]12C)C(=O)OC(C)(C)C)C(=O)OC(C)(C)C)[C@H]1CC[C@H]2[C@@H]3[C@H](O)C[C@@H]4C[C@H](O)CC[C@]4(C)[C@H]3C[C@H](O)[C@]12C", "values": [
      {"measurement": "Activity", "setting": "Staphylococcus aureus [2]", "value": "inactive"},
      {"measurement": "Activity", "setting": "Escherichia coli", "value": "inactive"},
      {"measurement": "Activity", "setting": "Pseudomonas aeruginosa", "value": "inactive"}
    ]},
    {"smiles": "C[C@H](CCC(=O)N1CCCN(C(=O)CC[C@@H](C)[C@H]2CC[C@H]3[C@@H]4[C@H](O)C[C@@H]5C[C@H](O)CC[C@]5(C)[C@H]4C[C@H](O)[C@]23C)CCN(C(=O)CC[C@@H](C)[C@H]2CC[C@H]3[C@@H]4[C@H](O)C[C@@H]5C[C@H](O)CC[C@]5(C)[C@H]4C[C@H](O)[C@]23C)CCCN(C(=O)CC[C@@H](C)[C@H]2CC[C@H]3[C@@H]4[C@H](O)C[C@@H]5C[C@H](O)CC[C@]5(C)[C@H]4C[C@H](O)[C@]23C)CC1)[C@H]1CC[C@H]2[C@@H]3[C@H](O)C[C@@H]4C[C@H](O)CC[C@]4(C)[C@H]3C[C@H](O)[C@]12C", "values": [
      {"measurement": "Activity", "setting": "Staphylococcus aureus [2]", "value": "inactive"},
      {"measurement": "Activity", "setting": "Escherichia coli", "value": "inactive"},
      {"measurement": "Activity", "setting": "HEK293", "value": "Non-Toxic"},
      {"measurement": "Activity", "setting": "Pseudomonas aeruginosa", "value": "inactive"}
    ]},
    {"smiles": "C[C@H](CCC(=O)NCCNC(=O)CC[C@@H](C)[C@H]1CC[C@H]2[C@@H]3CC[C@@H]4C[C@H](O)CC[C@]4(C)[C@H]3C[C@H](O)[C@]12C)[C@H]1CC[C@H]2[C@@H]3CC[C@@H]4C[C@H](O)CC[C@]4(C)[C@H]3C[C@H](O)[C@]12C", "values": [
      {"measurement": "Activity", "setting": "Staphylococcus aureus [1]", "value": "inactive"},
      {"measurement": "Activity", "setting": "Escherichia coli", "value": "inactive"},
      {"measurement": "Activity", "setting": "HEK293", "value": "Non-Toxic"},
      {"measurement": "Activity", "setting": "Pseudomonas aeruginosa", "value": "inactive"}
    ]},
    {"smiles": "C[C@H](CCC(=O)NCCNCCNC(=O)CC[C@@H](C)[C@H]1CC[C@H]2[C@@H]3CC[C@@H]4C[C@H](O)CC[C@]4(C)[C@H]3C[C@H](O)[C@]12C)[C@H]1CC[C@H]2[C@@H]3CC[C@@H]4C[C@H](O)CC[C@]4(C)[C@H]3C[C@H](O)[C@]12C", "values": [
      {"measurement": "Activity", "setting": "Staphylococcus aureus [1]", "value": "inactive"},
      {"measurement": "Activity", "setting": "Escherichia coli", "value": "inactive"},
      {"measurement": "Activity", "setting": "Pseudomonas aeruginosa", "value": "inactive"}
    ]},
    {"smiles": "C[C@H](CCC(=O)NCCN(CCNC(=O)CC[C@@H](C)[C@H]1CC[C@H]2[C@@H]3CC[C@@H]4C[C@H](O)CC[C@]4(C)[C@H]3C[C@H](O)[C@]12C)CCNC(=O)CC[C@@H](C)[C@H]1CC[C@H]2[C@@H]3CC[C@@H]4C[C@H](O)CC[C@]4(C)[C@H]3C[C@H](O)[C@]12C)[C@H]1CC[C@H]2[C@@H]3CC[C@@H]4C[C@H](O)CC[C@]4(C)[C@H]3C[C@H](O)[C@]12C", "values": [
      {"measurement": "Activity", "setting": "Staphylococcus aureus [2]", "value": "inactive"},
      {"measurement": "Activity", "setting": "Escherichia coli", "value": "inactive"},
      {"measurement": "Activity", "setting": "HEK293", "value": "Non-Toxic"},
      {"measurement": "Activity", "setting": "Pseudomonas aeruginosa", "value": "inactive"}
    ]},
    {"smiles": "C[C@H](CCC(=O)NCCCCCNC(=O)CC[C@@H](C)[C@H]1CC[C@H]2[C@@H]3[C@H](O)C[C@@H]4C[C@H](O)CC[C@]4(C)[C@H]3C[C@H](O)[C@]12C)[C@H]1CC[C@H]2[C@@H]3[C@H](O)C[C@@H]4C[C@H](O)CC[C@]4(C)[C@H]3C[C@H](O)[C@]12C", "values": [
      {"measurement": "Activity", "setting": "Staphylococcus aureus [2]", "value": "inactive"},
      {"measurement": "Activity", "setting": "Escherichia coli", "value": "inactive"},
      {"measurement": "Activity", "setting": "Pseudomonas aeruginosa", "value": "inactive"}
    ]},
    {"smiles": "CCCCCCCCCCCCCCCC(=O)NCCNCCNC(=O)CC[C@@H](C)[C@H]1CC[C@H]2[C@@H]3[C@H](O)C[C@@H]4C[C@H](O)CC[C@]4(C)[C@H]3C[C@H](O)[C@]12C", "values": [
      {"measurement": "Activity", "setting": "Staphylococcus aureus [2]", "value": "inactive"},
      {"measurement": "Activity", "setting": "Escherichia coli", "value": "inactive"},
      {"measurement": "Activity", "setting": "Pseudomonas aeruginosa", "value": "inactive"}
    ]},
    {"smiles": "CC(C)(C)OC(=O)NCCN(CCN)C(=O)OC(C)(C)C", "values": [
      {"measurement": "Activity", "setting": "Escherichia coli", "value": "inactive"},
      {"measurement": "Activity", "setting": "Pseudomonas aeruginosa", "value": "inactive"}
    ]},
    {"smiles": "C[C@H](CCC(=O)NCCCNC(=O)CC[C@@H](C)[C@H]1CC[C@H]2[C@@H]3CC[C@@H]4C[C@H](O)CC[C@]4(C)[C@H]3C[C@H](O)[C@]12C)[C@H]1CC[C@H]2[C@@H]3CC[C@@H]4C[C@H](O)CC[C@]4(C)[C@H]3C[C@H](O)[C@]12C", "values": [
      {"measurement": "Activity", "setting": "Staphylococcus aureus [1]", "value": "inactive"},
      {"measurement": "Activity", "setting": "Escherichia coli", "value": "inactive"},
      {"measurement": "Activity", "setting": "HEK293", "value": "Non-Toxic"},
      {"measurement": "Activity", "setting": "Pseudomonas aeruginosa", "value": "inactive"}
    ]},
    {"smiles": "C[C@H](CCC(=O)NCCN(CCNC(=O)CC[C@@H](C)[C@H]1CC[C@H]2[C@@H]3[C@H](O)C[C@@H]4C[C@H](O)CC[C@]4(C)[C@H]3C[C@H](O)[C@]12C)CCNC(=O)CC[C@@H](C)[C@H]1CC[C@H]2[C@@H]3[C@H](O)C[C@@H]4C[C@H](O)CC[C@]4(C)[C@H]3C[C@H](O)[C@]12C)[C@H]1CC[C@H]2[C@@H]3[C@H](O)C[C@@H]4C[C@H](O)CC[C@]4(C)[C@H]3C[C@H](O)[C@]12C", "values": [
      {"measurement": "Activity", "setting": "Staphylococcus aureus [2]", "value": "inactive"},
      {"measurement": "Activity", "setting": "Escherichia coli", "value": "inactive"},
      {"measurement": "Activity", "setting": "HEK293", "value": "Non-Toxic"},
      {"measurement": "Activity", "setting": "Pseudomonas aeruginosa", "value": "inactive"}
    ]},
    {"smiles": "CCCCCCCCCCCCCCCC(=O)N(CCNC(=O)CC[C@@H](C)[C@H]1CC[C@H]2[C@@H]3[C@H](O)C[C@@H]4C[C@H](O)CC[C@]4(C)[C@H]3C[C@H](O)[C@]12C)CCNC(=O)CC[C@@H](C)[C@H]1CC[C@H]2[C@@H]3[C@H](O)C[C@@H]4C[C@H](O)CC[C@]4(C)[C@H]3C[C@H](O)[C@]12C", "values": [
      {"measurement": "Activity", "setting": "Staphylococcus aureus [2]", "value": "inactive"},
      {"measurement": "Activity", "setting": "Escherichia coli", "value": "inactive"},
      {"measurement": "Activity", "setting": "Pseudomonas aeruginosa", "value": "inactive"}
    ]},
    {"smiles": "CCCCCCCCCCCCCCCC(=O)NCCNCCN", "values": [
      {"measurement": "Activity", "setting": "Escherichia coli", "value": "inactive"},
      {"measurement": "Activity", "setting": "Pseudomonas aeruginosa", "value": "inactive"}
    ]}
  ]
}
